Source: PubChem BioAssay (several laboratories)
AHR activator – human AHR activation | P35869 | AHR-responsive luciferase reporter cells, luminescence | activation, % at 5 µM | 2.5% of 320,000 active | AID 2796; in the data active = activation above about 47%;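 also: 0% = vehicle wells and 100% = reference agonist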
HIF activator – HIF pathway transcriptional activation; U2OS HRE-luciferase reporter, luminescence; normalized: DMSO 0%, desferrioxamine 100%; activation, % at 7.5 µM (by protocol); 0.32% of 300,000 active; AID 1910;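 active = mean activation of at least 10% of the iron chelator positive control signal, with at least half of replicates also reaching 10%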
SR-BI DiI inh – mouse SR-BI HDL lipid transfer inhibition; ldlA[mSR-BI] CHO cells, DiI-HDL uptake fluorescence, 3 h; 0.96% of 320,000 active; inhibition, % at 12.5 µM; AID 488896;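 active = mean replicate inhibition of at least 70% and a set share of replicates each scoring 70 or more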;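 also: 0% = median of neutral control wells and 100% = median of positive control wells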
Target sequence (Q61009 whole entry, looked up): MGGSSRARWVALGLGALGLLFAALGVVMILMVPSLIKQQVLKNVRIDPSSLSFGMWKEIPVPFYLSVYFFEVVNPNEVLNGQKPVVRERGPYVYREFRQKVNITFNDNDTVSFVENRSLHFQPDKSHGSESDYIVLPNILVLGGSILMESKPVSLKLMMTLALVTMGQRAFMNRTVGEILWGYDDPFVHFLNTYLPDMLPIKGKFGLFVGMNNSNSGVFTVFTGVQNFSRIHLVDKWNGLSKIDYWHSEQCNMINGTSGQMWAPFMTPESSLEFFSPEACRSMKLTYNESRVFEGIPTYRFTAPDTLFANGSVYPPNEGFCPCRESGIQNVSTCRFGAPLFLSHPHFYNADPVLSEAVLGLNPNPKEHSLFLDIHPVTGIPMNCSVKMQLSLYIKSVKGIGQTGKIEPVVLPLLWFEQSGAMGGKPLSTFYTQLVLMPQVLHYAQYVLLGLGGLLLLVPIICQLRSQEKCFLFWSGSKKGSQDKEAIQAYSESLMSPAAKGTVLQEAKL
ABCB6 inh MLPCN – human ABCB6 transporter inhibition; Q9NP58; K562-ABCB6 porphyrin accumulation, flow cytometry, 1 h; stronger effect = lower value; fluorescence ratio to DMSO, % at 10 µM; 0.19% of 360,000 active; AID 602162;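 active = fluorescence ratio to DMSO below 75%, the collection mean minus 3 SD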;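 also: signal is porphyrin accumulated inside mitochondria; 100% equals median channel fluorescence of DMSO control wells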
SR-BI DiI-HDL act – activators of SR-BI mediated HDL lipid uptake; CHO ldlA[mSR-BI] cells, DiI-HDL uptake fluorescence, 3 h; 100 = double the neutral-control signal; activation, % at 12.5 µM; 0.096% of 320,000 active; AID 504775;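 active = mean replicate activation of at least 60% and every replicate at or above 60%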;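 also: 0% = median plate neutral-control signal and 100% = twice that signal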
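Material: SR-BI-overexpressing, LDLR-lacking CHO cells | Dosing: Single compound concentration, delivered by pin transfer | Probe or stimulus: Labelled HDL, 10 µg/mL | Signal: Bottom-read cell fluorescence after medium removal, ex 550/em 595 nm | Schedule: 3 h, 37 °C | Evaluation: HDL uptake via cellular fluorescence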
GAA850 FXN act – activators of GAA850 frataxin (FXN) promoter; HEK293 lucGAA850 FXN promoter luciferase reporter, 24 h; percent of 10 µM SAHA response; activation, % at 6 µM; 0.56% of 360,000 active;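 active = activation above the average of all compounds screened plus 3 SD, cutoff fixed separately per campaign, cut at about 7.5% in these data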;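 also: 0% = DMSO wells and 100% = 10 µM SAHA wells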
AHR act cf – human AHR activation, confirmation. shares compounds with AHR activator. human cells, AHR-responsive luciferase reporter, luminescence. activation, % at 9 µM. 87% of 2,300 active; in the data active = activation above about 49%;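 also: HepG2 hepatoma cells carrying a DRE-driven firefly luciferase reporter; 0% = vehicle wells and 100% = reference agonist wells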
PXR act counter – counter-screen for AHR activators: human PXR activators | shares compounds with AHR activator | cell-based PXR reporter, luciferase luminescence | activation, % at 11.6 µM | 88% of 2,300 active | AID 434939; in the data active = activation above about 11%;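 also: human hepatoma DPX-2 cells expressing full-length human PXR; 0% = DMSO and 100% = reference agonist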
* = called active by the depositor; · = no result shown. This is a sample that favours compounds with a hit; in the whole collection about 3.9% have one here.

SMILES	AHR activator	HIF activator	SR-BI DiI inh	ABCB6 inh MLPCN	SR-BI DiI-HDL act	GAA850 FXN act	AHR act cf	PXR act counter
O=C(NCCOc1ccccc1)C1Nc2ccc(C(F)(F)F)cc2C2c3ccccc3CC12 (centres undefined)	87*	-4	24	95	-24	1	7	78*
CC1(C)Cc2c(sc3ncnc(NNC(=S)NCc4ccccc4)c23)CO1	11	1	-26	100	26	-2	·	·
COc1ccc(CCNC(=O)CSc2nnc(-c3ccc(F)cc3)c3ccccc23)cc1OC	0	0	37	95	-37	2	·	·
CC[C@]12c3[nH]c4ccccc4c3CCN1C(=O)C(CC(=O)NCc1ccco1)C[C@@H]2C(=O)N1CCN(C(=O)c2ccco2)CC1 (some centres undefined)	2	·	-3	94	3	-5	·	·
O=C(Nc1ccccc1)c1cc([N+](=O)[O-])ccc1NCc1cccnc1	83*	0	4	99	-4	3	104*	41*
COc1ccc(OC)c(/C=N/NC(=O)CNC(=O)c2ccc(S(=O)(=O)N3CCOCC3)cc2)c1	125*	0	41	98	-41	1	8	5
COc1ccccc1C(=O)NCC(=O)N/N=C/c1cn[nH]c1-c1ccccc1	156*	0	-36	99	36	0	111*	12*
Cc1cn2c(N)c(/C=C3\C=Nc4ccccc43)c(=O)nc2s1	111*	3	·	88	·	3	116*	20*
O=C(Nc1cccc(-c2cn3ccsc3n2)c1)c1ccccc1	82*	1	·	95	·	-1	72*	14*
O=[N+]([O-])c1cccc2ccc(/C=C/c3ccc(C(F)(F)F)cc3)nc12	82*	0	10	94	-10	2	96*	15*
COc1cc2c(cc1OC)C(c1ccc3c(c1)Cc1ccccc1-3)OC(=O)C2 (centres undefined)	·	·	·	93	·	2	·	·
Oc1[nH]c2ccccc2c1N=Nc1ccc(F)cc1	94*	2	-38	88	38	5	91*	7
Cc1ccc2nc(-c3cccc(NC(=O)c4ccco4)c3)[nH]c2c1	91*	6	4	95	-4	3	92*	16*
CCOC(=O)C(Cc1cc(C(C)=O)ccc1OCC)C(=O)OCC	4	0	-14	92	14	3	·	·
CCOC(=O)c1ccc(-c2ccc(/C=N/NC(=O)c3cncc(Br)c3)o2)cc1	10	2	·	99	·	3	·	·
COCCn1c(=NC(=O)CCS(=O)(=O)c2ccccc2)sc2cc(C(=O)OC)ccc21	0	0	11	97	-11	0	·	·
COc1ccc(C(=O)/C(=C\c2ccco2)N2C=CC=CC2=C(C#N)C#N)cc1	28	-7	57	106	-57	-14	·	·
COc1ccc(OCc2nnc(SCC(=O)Nc3cccc(C(C)=O)c3)o2)cc1	-1	·	33	100	-33	-1	·	·
Cc1ccc(-c2cc(-c3ccccc3)nc(Cl)n2)cc1	47	1	29	94	-29	2	·	·
O=C(CSc1ccc(-c2ccccn2)nn1)NCc1ccc(Cl)cc1	2	0	·	94	·	1	·	·
CC(=O)n1cc([C@@H]2C=C(C(=O)Nc3ccccc3)O[C@H](OCc3ccc(CO)cc3)C2)c2ccccc21	21	0	28	97	-28	-5	·	·
Brc1ccc(Nc2nc3ccccc3n3nnnc23)cc1	94*	0	·	·	·	·	108*	75*
Cc1cc(Nc2ccc(Br)cc2)n2nc(C)nc2n1	107*	0	4	104	-4	0	88*	·
O=C(CSc1nc(-c2ccc(F)cc2)nc2c1Cc1ccccc1O2)Nc1cccc(C(=O)O)c1	·	0	11	94	-11	3	·	·
CCN1C(=O)N/C(=C/c2cc(C)n(Cc3ccccc3)c2C)C1=O	136*	1	25	100	-25	-4	103*	230*
Cc1ccc(NC(=O)C2OCCc3ccccc32)cc1 (centres undefined)	118*	1	9	101	-9	5	104*	64*
O=C(NNC(=O)c1cc(-c2ccncc2)nc2ccccc12)Nc1ccc(F)cc1	-3	0	-20	104	·	0	·	·
